Experimental data from ChEMBL document CHEMBL2417386, “Novel conjugated quinoline-indoles compromise Plasmodium falciparum mitochondrial function and show promising antimalarial activity” (J Med Chem, 2013).
pIC50: −log10 of the molar value.

Tests used:
[1] = Selectivity index, ratio of IC50 for HEK293 cells to IC50 for Plasmodium falciparum 3D7 after 72 hrs; type: toxicity, cell-based; details: human, read-out: Ratio IC50
In short: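 Parasite (3D7) viability assay and HEK293 viability assay, each with a 72 h exposure. Index taken as the ratio of the IC50 values, HEK293 over 3D7.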

Plasmodium falciparum [2] = assay: Antimalarial activity against Plasmodium falciparum K1 infected in RBC assessed as growth inhibition after 48 hrs by SYBR Green-I fluorescence assay; type: functional, organism-based; details: K1, 48 h
In short: (§1)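 Parasite-infected red cells exposed to compound for 48 h; growth read by SYBR Green-I fluorescence; IC50 derived. Where a ± is given, it is the standard deviation of three individual experiments.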

Plasmodium falciparum [3] = assay: Antimalarial activity against Plasmodium falciparum 3D7 infected in RBC assessed as growth inhibition after 48 hrs by SYBR Green-I fluorescence assay; type: functional, organism-based; details: 3D7, 48 h; in short: as §1
Plasmodium falciparum [4] = assay: Ratio of IC50 for trophozoite stage of Plasmodium falciparum 3D7 infected in RBC after 5 hrs in presence of 5 uM ALLN to IC50 for trophozoite stage of Plasmodium falciparum 3D7 infected in RBC after 5 hrs in absence of ALLN; type: functional
In short: (§2)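 Trophozoite-stage parasites pulsed 5 h with compound, with or without ALLN (0.2 or 5 μM). Drug and ALLN then removed; culture continued a further 43 h before survival was assessed. Antagonism expressed as the ratio of IC50 with ALLN to IC50 without ALLN.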

Plasmodium falciparum [5] = assay: Ratio of IC50 for trophozoite stage of Plasmodium falciparum 3D7 infected in RBC after 5 hrs in presence of 0.2 uM ALLN to IC50 for trophozoite stage of Plasmodium falciparum 3D7 infected in RBC after 5 hrs in absence of ALLN; type: functional; in short: as §2
Plasmodium falciparum [6] = assay: Antimalarial activity against trophozoite stage of Plasmodium falciparum 3D7 infected in RBC assessed as growth inhibition after 5 hrs by SYBR Green-I fluorescence assay; type: functional, organism-based; details: 3D7, 5 h
In short: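 Trophozoite-stage parasites pulsed with compound for 5 h. Drug then washed out and parasites cultured a further 43 h before survival was assessed.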

Plasmodium falciparum [7] = assay: Ratio of IC50 for trophozoite stage of Plasmodium falciparum 3D7 infected in RBC after 5 hrs to IC50 for Plasmodium falciparum 3D7 infected in RBC after 48 hrs; type: functional
[8] = Inhibition of beta-hematin formation after 24 hrs by spectrophotometric analysis in presence of nonidet P40; type: functional
Plasmodium falciparum [9] = assay: Resistant index, ratio of IC50 for Plasmodium falciparum K1 to IC50 for Plasmodium falciparum 3D7; type: functional
In short: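 Ratio of K1 to 3D7 IC50 values. Each IC50 comes from a 48 h drug exposure of the P. falciparum strain, with growth read by SYBR Green-I fluorescence. Where spread is given, it is the standard deviation of three individual experiments.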

Plasmodium falciparum [10] = assay: Antimalarial activity against mid to late trophozoite stage of Plasmodium falciparum 3D7 infected in RBC assessed as nonviable parasite at 15 uM after 0.5 hrs by SYTO 61 staining-based flow cytometric analysis relative to untreated control; type: functional
Plasmodium falciparum [11] = assay: Gametocytocidal activity against synchronous stage 4 to 5 of transgenic Plasmodium falciparum NF54 gametocyte harboring pfs16 promoter assessed as parasite viability after 72 hrs by MitoTracker Red CMXRos-based assay; type: functional, organism-based; details: NF54, 72 h
Plasmodium falciparum [12] = assay: Gametocytocidal activity against synchronous stage 1 to 3 of transgenic Plasmodium falciparum NF54 gametocyte harboring pfs16 promoter assessed as parasite viability after 72 hrs by luciferase reporter gene assay; type: functional, organism-based; details: NF54, 72 h
Plasmodium falciparum [13] = assay: Gametocytocidal activity against asexual stage of transgenic Plasmodium falciparum NF54 gametocyte harboring pfs16 promoter assessed as parasite viability after 72 hrs by luciferase reporter gene assay; type: functional, organism-based; details: NF54, 72 h
Plasmodium falciparum [14] = assay: Antimalarial activity against mid to late trophozoite stage of Plasmodium falciparum 3D7 infected in RBC assessed as abnormal mitochondria at 0.6 uM after 0.5 hrs by MitoTracker Red CMXRos-based fluorescence microscopic analysis relative to untreated control; type: functional
Plasmodium falciparum [15] = assay: Antimalarial activity against mid to late trophozoite stage of Plasmodium falciparum 3D7 infected in RBC assessed as abnormal mitochondria at 3 uM after 0.5 hrs by MitoTracker Red CMXRos-based fluorescence microscopic analysis relative to untreated control; type: functional
Plasmodium falciparum [16] = assay: Antimalarial activity against mid to late trophozoite stage of Plasmodium falciparum 3D7 infected in RBC assessed as abnormal mitochondria at 15 uM after 0.5 hrs by MitoTracker Red CMXRos-based fluorescence microscopic analysis relative to untreated control; type: functional
Plasmodium falciparum [17] = assay: Antimalarial activity against mid to late trophozoite stage of Plasmodium falciparum 3D7 infected in RBC assessed as nonviable parasite at 0.6 uM after 0.5 hrs by SYTO 61 staining-based flow cytometric analysis relative to untreated control; type: functional
Plasmodium falciparum [18] = assay: Antimalarial activity against mid to late trophozoite stage of Plasmodium falciparum 3D7 infected in RBC assessed as nonviable parasite at 3 uM after 0.5 hrs by SYTO 61 staining-based flow cytometric analysis relative to untreated control; type: functional
Plasmodium falciparum [19] = assay: Antimalarial activity against mid to late trophozoite stage of Plasmodium falciparum 3D7 infected in RBC assessed as abnormal mitochondria at 0.0002 uM after 0.5 hrs by MitoTracker Red CMXRos-based fluorescence microscopic analysis relative to untreated control; type: functional
Plasmodium falciparum [20] = assay: Antimalarial activity against mid to late trophozoite stage of Plasmodium falciparum 3D7 infected in RBC assessed as abnormal mitochondria at 0.001 uM after 0.5 hrs by MitoTracker Red CMXRos-based fluorescence microscopic analysis relative to untreated control; type: functional
Plasmodium falciparum [21] = assay: Antimalarial activity against mid to late trophozoite stage of Plasmodium falciparum 3D7 infected in RBC assessed as nonviable parasite at 0.0002 uM after 0.5 hrs by SYTO 61 staining-based flow cytometric analysis relative to untreated control; type: functional
Plasmodium falciparum [22] = assay: Antimalarial activity against mid to late trophozoite stage of Plasmodium falciparum 3D7 infected in RBC assessed as nonviable parasite at 0.001 uM after 0.5 hrs by SYTO 61 staining-based flow cytometric analysis relative to untreated control; type: functional
Plasmodium falciparum [23] = assay: Antimalarial activity against mid to late trophozoite stage of Plasmodium falciparum 3D7 infected in RBC assessed as abnormal mitochondria at 20 uM after 0.5 hrs by MitoTracker Red CMXRos-based fluorescence microscopic analysis relative to untreated control; type: functional

| Compound | selectivity ratio at 72 h [1] | pIC50 (Plasmodium falciparum [2]) | pIC50 (Plasmodium falciparum [3]) | Ratio IC50 (Plasmodium falciparum [9]) | other results |
| --- | --- | --- | --- | --- | --- |
| CCCC[n+]1c(/C=C/c2c[nH]c3ccccc23)cc(N)c2ccccc21 | 4 | 6.36 | 6.35 | – | – |
| Cc1cc(N)c2ccccc2[n+]1C | – | < 5.30 | < 5.40 | – | – |
| CN(C)c1ccc2nc3ccc(N(C)C)cc3[s+]c2c1.[Cl-] [METHYLENE BLUE ANHYDROUS] | – | 8.10 | 7.70 | – | Ratio IC50 (Plasmodium falciparum [4]): 3.2; Ratio IC50 (Plasmodium falciparum [5]): 2.1; pIC50 (Plasmodium falciparum [6]): 7.52; Ratio IC50 (Plasmodium falciparum [7]): 1.5 |
| CNc1cc(/C=C/c2c(C)[nH]c3ccccc23)[n+](C)c2ccccc12 | 16 | 5.80 | 5.85 | – | – |
| C[n+]1c(/C=C/c2n[nH]c3ccccc23)cc(N)c2ccccc21.[I-] | 107 | 6.64 | 6.15 | 0.3 | pIC50 [8]: 2.82 |
| C[n+]1c(/C=C/c2c[nH]c3ncccc23)cc(N)c2ccccc21.[I-] | 4 | 6.60 | 6.40 | 0.3 | – |
| C[n+]1c(/C=C/c2c[nH]c3ccccc23)cc(N)c2ccc(Cl)cc21 | 2 | 6.72 | 6.40 | – | pIC50 [8]: 3.52 |
| C[n+]1c(/C=C/c2c[nH]c3ccccc23)cc(N)c2ccccc21.[I-] | 35 | 6.92 | 6.70 | 0.6 | Activity (Plasmodium falciparum [10]): 81%; pIC50 (Plasmodium falciparum [11]): 5.40; pIC50 (Plasmodium falciparum [12]): 6.52; Ratio IC50 (Plasmodium falciparum [4]): 3; Ratio IC50 (Plasmodium falciparum [5]): 1.5; pIC50 [8]: 2.85; pIC50 (Plasmodium falciparum [6]): 6.00; pIC50 (Plasmodium falciparum [13]): 7.00; Ratio IC50 (Plasmodium falciparum [7]): 5; Activity (Plasmodium falciparum [14]): 18%; Activity (Plasmodium falciparum [15]): 91%; Activity (Plasmodium falciparum [16]): 100%; Activity (Plasmodium falciparum [17]): 8%; Activity (Plasmodium falciparum [18]): 73% |
| C[C@H]1[C@H](OC(=O)CCC(=O)O)O[C@@H]2O[C@@]3(C)CC[C@H]4[C@H](C)CC[C@@H]1[C@@]24OO3 [ARTESUNATE] | – | – | – | – | pIC50 (Plasmodium falciparum [11]): 8.10 |
| Nc1cc(/C=C/c2n[nH]c3ccccc23)nc2ccccc12 | 164 | 6.40 | 6.85 | 2 | – |
| CC1(C)N=C(N)N=C(N)N1OCCCOc1cc(Cl)c(Cl)cc1Cl | – | – | 9.34 | – | Ratio IC50 (Plasmodium falciparum [4]): 0.7; Ratio IC50 (Plasmodium falciparum [5]): 0.7; pIC50 (Plasmodium falciparum [6]): 9.40; Ratio IC50 (Plasmodium falciparum [7]): 0.9; Activity (Plasmodium falciparum [19]): 3%; Activity (Plasmodium falciparum [20]): 3%; Activity (Plasmodium falciparum [21]): 40%; Activity (Plasmodium falciparum [22]): 73% |
| Nc1cc(CCc2c[nH]c3ccccc23)nc2ccccc12 | 67 | 5.66 | 6.05 | – | – |
| CCN(CC)CCCC(C)Nc1cc(/C=C/c2c[nH]c3ccccc23)nc2ccccc12 (stereo unspecified) | 87 | 6.48 | 7.00 | 3 | Ratio IC50 (Plasmodium falciparum [4]): 2.6; Ratio IC50 (Plasmodium falciparum [5]): 1.6; pIC50 [8]: 2.96; pIC50 (Plasmodium falciparum [6]): 6.77; Ratio IC50 (Plasmodium falciparum [7]): 1.7 |
| N#CC(C#N)=NNc1cccc(Cl)c1 [CARBONYL CYANIDE M-CHLOROPHENYLHYDRAZONE] | – | – | – | – | Activity (Plasmodium falciparum [23]): 74% |
| C[n+]1c(/C=C/c2c[nH]c3cc(F)ccc23)cc(N)c2ccccc21.[I-] | 4 | 6.85 | 6.54 | 0.3 | – |
